The values that follow come from ChEMBL document CHEMBL1145867, “Muraymycins, novel peptidoglycan biosynthesis inhibitors: synthesis and SAR of their analogues” (2003).

Test [1] in a line: The inhibitory activity of compound against MraY or MurG at 6.25 ug/mL; No Inhibition.
Test [2] in a line: The inhibitory activity of compound against MraY or MurG at 100 ug/mL;Inhibit.
Test [3] in a line: The inhibitory activity of compound against MraY or MurG at 50 ug/mL; Inhibit.
Test [4] can be described thus: The inhibitory activity of compound against MraY or MurG at 25 ug/mL; Inhibit.
Test [5] is described as follows: The inhibitory activity of compound against MraY or MurG at 12.5 ug/mL; No Inhibition.
Test [6] deals with Bacteria. Briefly: In vitro antimicrobial activity against gram-negative organisms (10). The format is functional. The gist of the method:
(§1)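 Broth microdilution per NCCLS guidance. Serial dilutions of each agent in microtiter plates are inoculated with each organism to 10⁵ CFU/mL and incubated 18–22 h at 35 C in ambient air. MIC is the lowest concentration giving complete growth inhibition, judged by the unaided eye.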

In test [7] the test system is Enterococcus sp. Nature of the test: In vitro antimicrobial activity against Enterococci. The class given is functional. A digest of the protocol:
as §1

The test system of test [8] is Staphylococcus sp. Briefly: In vitro antimicrobial activity against Staphylococci. The format is functional, staphyl ococcus species. The gist of the method: as §1
Test [9] deals with Staphylococcus aureus. Briefly: In vitro antimicrobial activity against Staphylococcu aureus GC 2216. The format is functional. A digest of the protocol:
as §1

In test [10] the test system is Candida albicans. Nature of the test: In vitro antimicrobial activity against Candida albicans GC 3066. The format is functional. The gist of the method: as §1
Test [11] concerns Enterococcus faecalis. Nature of the test: In vitro antimicrobial activity against Enterococcus faecalis GC 4555. The class given is functional. The gist of the method: as §1
Test [12] concerns Escherichia coli. Nature of the test: In vitro antimicrobial activity against Escherichia coli GC 4560. The class given is functional. A digest of the protocol:
as §1

In test [13] the test system is Staphylococcus aureus. Briefly: In vitro antimicrobial activity against Staphylococcu aureus GC 1131. The class given is functional. A digest of the protocol: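 Broth dilution per NCCLS recommendations. Serial dilutions in microtiter plates inoculated to 10⁵ CFU/mL, then incubated 18–22 h at 35 C in ambient air. MIC taken as the lowest concentration giving complete growth inhibition by unaided eye.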

The subject of test [14] is Escherichia coli. Briefly: In vitro antimicrobial activity against Escherichia coli GC 2214. The class given is functional. The gist of the method:
as §1

The test system of test [15] is Pseudomonas aeruginosa. Briefly: In vitro antimicrobial activity against Pseudomonas aeruginosa GC 2214. The format is functional. The gist of the method: as §1
Test [16] is described as follows: The inhibitory activity of compound against MraY or MurG at 25 ug/mL; No Inhibition.
For test [17], the system named is Enterococcus faecalis. Briefly: In vitro antimicrobial activity against Enterococcus faecalis GC 2242. The class given is functional. A digest of the protocol: as §1
Test [18] concerns Escherichia coli. Nature of the test: In vitro antimicrobial activity against Escherichia coli GC 3226. The format is functional. The gist of the method: as §1
For test [19], the system named is Staphylococcus sp. Briefly: In vitro antimicrobial activity against CNS GC 4538. The format is functional. The gist of the method: as §1
Test [20] has as its system Serratia marcescens. Nature of the test: In vitro antimicrobial activity against Serratia marcescens GC 4077. The class given is functional. The gist of the method:
as §1

In test [21] the test system is Enterobacter cloacae. Briefly: In vitro antimicrobial activity against Enterobacter cloacae GC 3783. The format is functional. A digest of the protocol: as §1
Test [22] relates to Klebsiella pneumoniae. Nature of the test: In vitro antimicrobial activity against Klebsiella pneumoniae GC 4534. The format is functional. A digest of the protocol:
as §1

Test [23] deals with Morganella morganii. Briefly: In vitro antimicrobial activity against Morganella morganii GC 4531. The format is functional. A digest of the protocol: as §1
Test [24] concerns Enterococcus faecalis. Briefly: In vitro antimicrobial activity against Enterococcus faecalis GC 842. The class given is functional. A digest of the protocol: as §1
The subject of test [25] is Pseudomonas aeruginosa. Briefly: In vitro antimicrobial activity against Pseudomonas aeruginosa GC 4532. The class given is functional. A digest of the protocol: as §1
For test [26], the system named is Escherichia coli. Briefly: In vitro antimicrobial activity against Escherichia coli GC 4559. The class given is functional. The gist of the method:
as §1

Test [27] concerns Staphylococcus sp. Briefly: In vitro antimicrobial activity against CNS GC 4547. The format is functional. The gist of the method:
as §1

For test [28], the system named is Staphylococcus aureus. Briefly: In vitro antimicrobial activity against Staphylococcu aureus GC 4536. The format is functional. A digest of the protocol:
as §1

In test [29] the test system is Candida albicans. Nature of the test: In vitro antimicrobial activity against Candida albicans […] at 32 ug/ml soluble peptidoglycan. The class given is functional.
The nature of test [30]: The inhibitory activity of compound against MraY or MurG at 100 ug/mL; Inhibit.
The subject of test [31] is Staphylococcus aureus. Nature of the test: In vitro antimicrobial activity against Staphylococcus aureus GC 4536 at 32 ug/ml soluble peptidoglycan. The class given is functional.
Test [32] deals with Staphylococcus sp. Briefly: In vitro antimicrobial activity against Coagulase-negative staphylococcus GC 4538 at 32 ug/ml soluble peptidoglycan. The class given is functional.
For test [33], the system named is Enterococcus faecalis. Nature of the test: In vitro antimicrobial activity against Enterococcus faecalis GC 4555 at 32 ug/ml soluble peptidoglycan. The class given is functional.
Test [34] can be described thus: The inhibitory activity of compound against MraY or MurG at 6.25 ug/mL; No inhibition.
Test [35] in a line: The inhibitory activity of compound against MraY or MurG at 25 ug/mL; No inhibition.
A short description of test [36]: The inhibitory activity of compound against MraY or MurG at 12.5 ug/mL; No inhibition.
Test [37] deals with Bacteria. Briefly: In vitro antimicrobial activity against gram-negative organisms (10).
The nature of test [38]: The inhibitory activity of compound against MraY or MurG at 50 ug/mL; No inhibition.
Test [39] has as its system Staphylococcus sp. Briefly: In vitro antimicrobial activity against CNS GC 4538 at 32 ug/ml soluble peptidoglycan. The format is functional.
Test [40] has as its system Enterococcus faecalis. Briefly: In vitro antimicrobial activity against Enterococcus faecalis GC 2242 at 32 ug/ml soluble peptidoglycan. The class given is functional.
For test [41], the system named is Staphylococcus sp. Briefly: In vitro antimicrobial activity against CNS GC 4547 at 32 ug/ml soluble peptidoglycan. The format is functional.
Test [42] concerns Enterococcus faecalis. Nature of the test: In vitro antimicrobial activity against Enterococcus faecalis GC 842 at 32 ug/ml soluble peptidoglycan. The format is functional.
For test [43], the system named is Staphylococcus aureus. Briefly: In vitro antimicrobial activity against Staphylococcus aureus GC 1131 at 32 ug/ml soluble peptidoglycan. The format is functional.
For test [44], the system named is Staphylococcus aureus. Nature of the test: In vitro antimicrobial activity against Staphylococcus aureus GC 2216 at 32 ug/ml soluble peptidoglycan. The class given is functional.

≈ marks a conversion by molar mass, not a printed value. Calls of active or inactive are those of the source. The calls are words filed in the database; no cut-off is given here. A value given as a limit tells only on which side of the number the result lay.

With `COc1ccc(Cn2c(=O)ccn([C@@H]3OC([C@H](O)[C@H](NCCCNC(=O)[C@H](N)CC(C)C)C(=O)OC(C)(C)C)[C@@H](O[Si](C)(C)C(C)(C)C)[C@H]3O[Si](C)(C)C(C)(C)C)c2=O)cc1` (some centres not stated), the Inhibitory activity entry in [1] and in [5] was “inactive” in each case. The Inhibitory activity result in test [2], in [3] and in test [4] was “Inhibit” each time. For the same compound, the MIC is above 128 µg/mL in [6], 4 µg/mL (≈ 4.48 µM) in test [7] and 4 µg/mL (≈ 4.48 µM) in test [8].

Take `COc1ccc(Cn2c(=O)ccn([C@@H]3OC([C@H](O)[C@H](NCCCNC(=O)[C@H](N)C(O)C(C)C)C(=O)OC(C)(C)C)[C@@H](O[Si](C)(C)C(C)(C)C)[C@H]3O[Si](C)(C)C(C)(C)C)c2=O)cc1` (some centres not stated): the Inhibitory activity entry in test [1], in test [16] and in test [5] was “inactive” each time. Also, the MIC is 4 µg/mL (≈ 4.4 µM) in test [9]; above 128 µg/mL in [10]; 4 µg/mL (≈ 4.4 µM) in test [11]; above 128 µg/mL in test [12]; 4 µg/mL (≈ 4.4 µM) in test [13]; above 128 µg/mL in test [14]. Moreover, the MIC is above 128 µg/mL in [15]; 4 µg/mL (≈ 4.4 µM) in test [17]; above 128 µg/mL in [18]; 4 µg/mL (≈ 4.4 µM) in test [19]; 4 µg/mL (≈ 4.4 µM) in test [19] (Staphylococcus sp., read-out: MIC); above 128 µg/mL in test [20]. In addition, the MIC in test [6] is above 128 µg/mL; in test [21] it was above 128 µg/mL; in test [22] it was above 128 µg/mL; in test [7], 128 µg/mL (≈ 141 µM); in [23], above 128 µg/mL; in test [24], 8 µg/mL (≈ 8.81 µM). The MIC in [25] is above 128 µg/mL; in test [26] it was above 128 µg/mL; in test [8] it was 4 µg/mL (≈ 4.4 µM); in test [27] it was 16 µg/mL (≈ 17.6 µM); in test [28], 16 µg/mL (≈ 17.6 µM). Also, the Inhibitory activity result in test [2] and in test [3] was “Inhibit” each time.

For `COc1ccc(Cn2c(=O)ccn([C@@H]3OC([C@H](O)[C@H](NCCCNC(=O)[C@H](N)C(C)O)C(=O)OC(C)(C)C)[C@@H](O[Si](C)(C)C(C)(C)C)[C@H]3O[Si](C)(C)C(C)(C)C)c2=O)cc1` (some centres not stated), the MIC is above 128 µg/mL in [29]; 4 µg/mL (≈ 4.54 µM) in test [31]; 4 µg/mL (≈ 4.54 µM) in test [32]; 4 µg/mL (≈ 4.54 µM) in test [33]; above 128 µg/mL in test [37]; 4 µg/mL (≈ 4.54 µM) in [39]. For the same compound, the MIC was 8 µg/mL (≈ 9.09 µM) in test [40]; 8 µg/mL (≈ 9.09 µM) in test [41]; 4 µg/mL (≈ 4.54 µM) in [42]; 8 µg/mL (≈ 9.09 µM) in [43]; 4 µg/mL (≈ 4.54 µM) in test [44]. For the same compound, in [30], the Inhibitory activity result is “Inhibit”. In addition, the Inhibitory activity result in [34], in test [35], in test [36] and in [38] was “inactive” in each case.
